Tests used:
E. coli strain pb3 [1] = assay: Growth curve inhibition, clinical strain pb3; assay type: cell-based, Escherichia coli; conditions: for Concentration giving significant growth inhibition of pb3: 2-fold serial dilution 40 to 5 µM, triplicates, compared with WT peptide; for Effect on growth of pb3 (in words): AMP at 40 µM
Procedure, shortened: (§1)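 Overnight E. coli clinical isolate cultures in Mueller–Hinton broth (150 rpm, 37°C) diluted 1:100 in MHB, with test peptide at 40 µM or in a 2-fold series from 40 to 5 µM, in triplicate. OD600 read every 30 min for 24 h with continuous shaking. Log-phase linear values were log2-transformed against time, slope taken as growth rate, normalized to a no-peptide control, and compared with wild-type peptide by Student's t test.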

[2] = test system: clinically derived E. coli strains pb3, pb15 and pb35; assay: Growth inhibition across the clinical strains pb3, pb15 and pb35; assay type: cell-based, Escherichia coli; conditions: AMP at 40 µM
Procedure, shortened: as §1

E. coli strain pb35 = assay: Growth curve inhibition, clinical strain pb35; assay type: cell-based, Escherichia coli; conditions: for Effect on growth of pb35 (in words): AMP at 40 µM
Procedure, shortened: as §1

E. coli strain pb15 [3] = conditions: strain pb15, blood; ref Basra et al. 15; cited from earlier work
E. coli strain pb5 = conditions: strain pb5, respiratory; ref Basra et al. 15; cited from earlier work
E. coli strain pb3 [4] = conditions: strain pb3, urinary tract infection; ref Basra et al. 15; cited from earlier work
E. coli strain pb15 [5] = assay: Growth curve inhibition, clinical strain pb15; assay type: cell-based, Escherichia coli; conditions: for Effect on growth of pb15 (in words): AMP at 40 µM
Procedure, shortened: as §1

[6] = 2-fold serial dilution 40 to 5 µM, triplicates, compared with WT peptide

For ILPWLWPWWPWRR [IndoK5L], the “Concentration giving significant growth inhibition of pb3” value (E. coli strain pb3 [1]) was 20 µM, the “Growth inhibition across all three clinical strains (in words)” value [2] was “equivalent response across all three strains” and the “Concentration giving significant growth inhibition of pb35” value (E. coli strain pb35; [6]) was 20 µM.

In the case of CC(C)(O/N=C(\C(=O)N[C@@H]1C(=O)N2C(C(=O)[O-])=C(C[n+]3ccccc3)CS[C@H]12)c1csc(N)n1)C(=O)O [CAZ, ceftazidime], the “CAZ MIC” value (E. coli strain pb15 [3]) is given as 128 µg/mL, the “CAZ MIC” value (E. coli strain pb5) is given as 0.5 µg/mL and the “CAZ MIC” value (E. coli strain pb3 [4]) is given as 4 µg/mL.

With ILPWDWPWWPWRR [IndoK5D] the “Concentration giving significant growth inhibition of pb3” value (E. coli strain pb3 [1]) was 20 µM, the “Growth inhibition across all three clinical strains (in words)” value [2] was “equivalent response across all three strains” and the “Concentration giving significant growth inhibition of pb15” value (E. coli strain pb15 [5]; [6]) was 10 µM.

In the case of ILPWAWPWWPWRR [IndoK5A], the “Effect on growth of pb3 (in words)” value (E. coli strain pb3 [1]) is reported as “greater effect”, the “Effect on growth of pb35 (in words)” value (E. coli strain pb35) is reported as “greater effect” and the “Effect on growth of pb15 (in words)” value (E. coli strain pb15 [5]) is reported as “reduced but still significant effect”.

In the case of ILPWCWPWWPWRR [IndoK5C], the “Effect on growth of pb3 (in words)” value (E. coli strain pb3 [1]) is reported as “greater effect”, the “Effect on growth of pb35 (in words)” value (E. coli strain pb35) is reported as “greater effect” and the “Effect on growth of pb15 (in words)” value (E. coli strain pb15 [5]) is reported as “reduced but still significant effect”.

For “ILPWKWPWWPWRR [indolicidin, reference compound]”, the “Dose-response of growth inhibition of pb3 (in words)” value (E. coli strain pb3 [1]; serial dilution 40 to 5 µM) was “not inhibited across the concentrations tested”.

— paper PMC11220656 (JAC-Antimicrobial Resistance, 2024)
